Source: ChEMBL document CHEMBL4052686, “Synthesis and antibacterial activity of 5-methylphenanthridium derivatives as FtsZ inhibitors” (2017)
Activity calls are given as the source filed them. The calls are words filed in the database; no cut-off is given here.

Columns and labels:
Pseudomonas aeruginosa [1] = test: Antibacterial activity against penicillin-susceptible Pseudomonas aeruginosa ATCC 27853 incubated for 24 hrs by tube-dilution method; type: functional; conditions: ATCC 27853, 24 h
In short: (§1)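 MIC by tube dilution per NCCLS; B. subtilis ATCC9372, E. coli ATCC25922, P. aeruginosa ATCC27853 and S. aureus ATCC25923 are penicillin-susceptible strains.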

Staphylococcus aureus [2] = test: Antibacterial activity against […] Staphylococcus aureus ATCC 29213 incubated for 24 hrs by tube-dilution method; type: functional; conditions: ATCC 29213, 24 h
In short: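 Broth tube-dilution MIC run as NCCLS recommends, against the […] S. aureus strain ATCC29213.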

Streptococcus pyogenes [3] = test: Antibacterial activity against penicillin-susceptible Streptococcus pyogenes clinical isolates incubated for 24 hrs by tube-dilution method; type: functional
Staphylococcus aureus [4] = test: Inhibition of FtsZ in penicillin-susceptible Staphylococcus aureus ATCC 25923 assessed as lowest drug concentration causing inhibition of cell division incubated for 5 hrs by phase-contrast light microscopy
In short: (§2)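 Cell division inhibition judged from bacterial cell morphology under phase-contrast light microscopy, scored as lowest concentration altering division; penicillin-susceptible strains B. subtilis ATCC9372, E. coli ATCC25922, P. aeruginosa ATCC27853, S. aureus ATCC25923.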

[5] = tested on: Staphylococcus epidermidis; test: Antibacterial activity against penicillin-resistant Staphylococcus epidermidis clinical isolates incubated for 24 hrs by tube-dilution method; type: functional
Pseudomonas aeruginosa [6] = test: Inhibition of FtsZ in penicillin-susceptible Pseudomonas aeruginosa ATCC 27853 assessed as lowest drug concentration causing inhibition of cell division incubated for 5 hrs by phase-contrast light microscopy; in short: as §2
Sus scrofa [7] = organism: Sus scrofa; test: Induction of porcine tubulin polymerisation at 2 times MIC for penicillin-resistant Staphylococcus aureus by fluorescence microscopy
In short: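 Polymerisation of mammalian tubulin measured with a commercial tubulin assay kit, read by fluorescence of the kit reporter, with paclitaxel as the positive control for enhanced polymerisation.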

Staphylococcus aureus [8] = test: Potency index, ratio of MIC for curcumin to MIC for test compound against […] Staphylococcus aureus ATCC 29213 incubated for 24 hrs by tube-dilution method; type: functional
Escherichia coli [9] = test: Inhibition of FtsZ in penicillin-susceptible Escherichia coli ATCC 25922 assessed as lowest drug concentration causing inhibition of cell division incubated for 5 hrs by phase-contrast light microscopy; in short: as §2
Staphylococcus aureus [10] = test: Antibacterial activity against penicillin-resistant Staphylococcus aureus clinical isolates incubated for 24 hrs by tube-dilution method; type: functional
Streptococcus pyogenes [11] = test: Antibacterial activity against penicillin-resistant Streptococcus pyogenes clinical isolates incubated for 24 hrs by tube-dilution method; type: functional
Bacillus subtilis [12] = test: Antibacterial activity against penicillin-susceptible Bacillus subtilis ATCC 9372 incubated for 24 hrs by tube-dilution method; type: functional; conditions: ATCC 9372, 24 h; in short: as §1
Staphylococcus aureus [13] = test: Antibacterial activity against penicillin-susceptible Staphylococcus aureus ATCC 25923 incubated for 24 hrs by tube-dilution method; type: functional; conditions: ATCC 25923, 24 h; in short: as §1
Bacillus subtilis [14] = test: Inhibition of FtsZ in penicillin-susceptible Bacillus subtilis ATCC 9372 assessed as lowest drug concentration causing inhibition of cell division incubated for 5 hrs by phase-contrast light microscopy; in short: as §2
Escherichia coli [15] = test: Antibacterial activity against penicillin-susceptible Escherichia coli ATCC 25922 incubated for 24 hrs by tube-dilution method; type: functional; conditions: ATCC 25922, 24 h; in short: as §1
Staphylococcus aureus [16] = test: Potency index, ratio of MIC for oxacillin sodium to MIC for test compound against […] Staphylococcus aureus ATCC 29213 incubated for 24 hrs by tube-dilution method; type: functional
Bacillus subtilis [17] = test: Potency index, ratio of MIC for ciprofloxaxin to MIC for test compound against penicillin-susceptible Bacillus subtilis ATCC 9372 incubated for 24 hrs by tube-dilution method; type: functional
Sus scrofa [18] = organism: Sus scrofa; test: Inhibition of porcine tubulin polymerisation at 32 ug/ml by fluorescence microscopy
In short: (§3)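 Polymerisation of mammalian tubulin followed with a commercial tubulin assay kit using a fluorescent reporter; compounds tested at 32 µg/mL or 256 µg/mL, paclitaxel as positive control.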

Streptococcus pyogenes [19] = test: Potency index, ratio of MIC for sanguinarine to MIC for test compound against penicillin-susceptible Streptococcus pyogenes clinical isolates incubated for 24 hrs by tube-dilution method; type: functional
Bacillus subtilis [20] = test: Potency index, ratio of MIC for sanguinarine to MIC for test compound against penicillin-susceptible Bacillus subtilis ATCC 9372 incubated for 24 hrs by tube-dilution method; type: functional
Bacillus subtilis [21] = test: Potency index, ratio of MIC for oxacillin sodium to MIC for test compound against penicillin-susceptible Bacillus subtilis ATCC 9372 incubated for 24 hrs by tube-dilution method; type: functional
Streptococcus pyogenes [22] = test: Potency index, ratio of MIC for oxacillin sodium to MIC for test compound against penicillin-susceptible Streptococcus pyogenes clinical isolates incubated for 24 hrs by tube-dilution method; type: functional
Bacillus subtilis [23] = test: Potency index, ratio of MIC for curcumin to MIC for test compound against penicillin-susceptible Bacillus subtilis ATCC 9372 incubated for 24 hrs by tube-dilution method; type: functional
Staphylococcus aureus [24] = test: Inhibition of FtsZ in penicillin-susceptible Staphylococcus aureus ATCC 25923 assessed as inhibition of cell division at […] incubated for 5 hrs by phase-contrast light microscopy
Bacillus subtilis [25] = test: Inhibition of FtsZ in penicillin-susceptible Bacillus subtilis ATCC 9372 assessed as inhibition of cell division at […] incubated for 5 hrs by phase-contrast light microscopy
Sus scrofa [26] = organism: Sus scrofa; test: Inhibition of porcine tubulin polymerisation at 256 ug/ml by fluorescence microscopy; in short: as §3

SMILES | MIC (Pseudomonas aeruginosa [1]) [µg/mL] | MIC (Staphylococcus aureus [2]) [µg/mL] | MIC (Streptococcus pyogenes [3]) [µg/mL] | MIC (Staphylococcus aureus [4]) [µg/mL] | MIC [5] [µg/mL] | MIC (Pseudomonas aeruginosa [6]) [µg/mL] | Activity (Sus scrofa [7]) | MIC (Escherichia coli [9]) [µg/mL] | MIC (Staphylococcus aureus [10]) [µg/mL] | MIC (Streptococcus pyogenes [11]) [µg/mL] | MIC (Bacillus subtilis [12]) [µg/mL] | MIC (Staphylococcus aureus [13]) [µg/mL] | MIC (Bacillus subtilis [14]) [µg/mL] | MIC (Escherichia coli [15]) [µg/mL] | Ratio (Bacillus subtilis [17]) | Ratio (Streptococcus pyogenes [19]) | Ratio (Bacillus subtilis [20]) | Ratio (Bacillus subtilis [21]) | Ratio (Streptococcus pyogenes [22]) | Ratio (Bacillus subtilis [23]) | also measured
CSc1cccc2c3ccccc3c[n+](C)c12.[Cl-] | > 128 | 16 | 8 | 16 | > 128 | > 128 | inactive | 128 | 8 | 8 | 8 | 16 | 8 | > 128 | – | – | – | – | – | – | Ratio (Staphylococcus aureus [8]): 8; Ratio (Staphylococcus aureus [16]): 8
CC(C)c1cccc2c3ccccc3c[n+](C)c12.[Cl-] | > 128 | 64 | 4 | 8 | 64 | > 128 | inactive | > 128 | 16 | 8 | 4 | 8 | 4 | > 128 | 2 | 2 | 2 | 2 | 4 | 8 | inhibition (Sus scrofa [18]): Active
Cc1ccc2c(c1)c1ccccc1c[n+]2C.[Cl-] | > 128 | 128 | 4 | 32 | 128 | > 128 | inactive | > 128 | 4 | 8 | 4 | 64 | 4 | > 128 | 2 | 2 | 2 | 2 | 4 | 8 | –
C[n+]1cc2ccccc2c2cccc(OC(F)(F)F)c21.[Cl-] | > 128 | 64 | 4 | 16 | 32 | > 128 | inactive | > 128 | 8 | 8 | 4 | 16 | 4 | > 128 | 2 | 2 | 2 | 2 | 4 | 8 | inhibition (Staphylococcus aureus [24]): Active; inhibition (Bacillus subtilis [25]): Active
C[n+]1cc2ccccc2c2cc(OC(F)(F)F)ccc21.[Cl-] | > 128 | > 128 | 128 | 128 | 128 | > 128 | inactive | > 128 | 128 | 128 | 128 | 128 | 64 | > 128 | – | – | – | – | – | – | inhibition (Sus scrofa [26]): Active
COc1cc(OC)c2c(c1)c1ccccc1c[n+]2C.[Cl-] | > 128 | 32 | 4 | 128 | 64 | 128 | inactive | > 128 | 4 | 8 | 4 | 128 | 2 | > 128 | 2 | 2 | 2 | 2 | 4 | 8 | –
Cc1cc(C)c2c(c1)c1ccccc1c[n+]2C.[Cl-] | > 128 | 32 | 4 | 64 | 128 | 128 | inactive | > 128 | 4 | 8 | 4 | 64 | 2 | > 128 | 2 | 2 | 2 | 2 | 4 | 8 | –
